These results are taken from PMC8865217 (Journal of natural products, 2021).

pKd: −log10 of the molar value. Converted amounts (≈) assume the structure as drawn.

The subject of series [1] is M. tuberculosis. The conditions noted are these: previous study; cited from earlier work.
A further series in a line: Interconversion. Type of series: physicochemical. The conditions noted are these: for Relative stability among diastereomers/epimers: hemiaminal equilibrium.
In series [2] the target is Mycobacterial ClpC1-NTD (caseinolytic protein C1 N-terminal domain) (Mycobacterium tuberculosis, UniProt P9WPC9). The experiment in a line: Binding affinity to ClpC1-NTD by surface plasmon resonance. The conditions noted are these: SPR, KD = kd/ka, 1:1 Langmuir model. A digest of the protocol:
(§1)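 Association (ka) and dissociation (kd) rate constants came from a global fit of double-referenced SPR data to a 1:1 Langmuir model, and KD was calculated as kd/ka. The same procedure was used for the mycobacterial ClpC1 N-terminal domain and for the full-length protein.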
For orientation: Surface plasmon resonance follows binding to a sensor surface in real time, without labels.

The target in series [3] is Mycobacterial ClpC1 FL (full-length protein) (Mycobacterium tuberculosis, UniProt P9WPC9). The experiment in a line: Binding affinity to full-length ClpC1 by surface plasmon resonance. The conditions noted are these: SPR, KD = kd/ka, 1:1 Langmuir model. Put shortly: as §1
Mycobacterial ClpC1 FL (full-length protein), sequence (P9WPC9 whole entry): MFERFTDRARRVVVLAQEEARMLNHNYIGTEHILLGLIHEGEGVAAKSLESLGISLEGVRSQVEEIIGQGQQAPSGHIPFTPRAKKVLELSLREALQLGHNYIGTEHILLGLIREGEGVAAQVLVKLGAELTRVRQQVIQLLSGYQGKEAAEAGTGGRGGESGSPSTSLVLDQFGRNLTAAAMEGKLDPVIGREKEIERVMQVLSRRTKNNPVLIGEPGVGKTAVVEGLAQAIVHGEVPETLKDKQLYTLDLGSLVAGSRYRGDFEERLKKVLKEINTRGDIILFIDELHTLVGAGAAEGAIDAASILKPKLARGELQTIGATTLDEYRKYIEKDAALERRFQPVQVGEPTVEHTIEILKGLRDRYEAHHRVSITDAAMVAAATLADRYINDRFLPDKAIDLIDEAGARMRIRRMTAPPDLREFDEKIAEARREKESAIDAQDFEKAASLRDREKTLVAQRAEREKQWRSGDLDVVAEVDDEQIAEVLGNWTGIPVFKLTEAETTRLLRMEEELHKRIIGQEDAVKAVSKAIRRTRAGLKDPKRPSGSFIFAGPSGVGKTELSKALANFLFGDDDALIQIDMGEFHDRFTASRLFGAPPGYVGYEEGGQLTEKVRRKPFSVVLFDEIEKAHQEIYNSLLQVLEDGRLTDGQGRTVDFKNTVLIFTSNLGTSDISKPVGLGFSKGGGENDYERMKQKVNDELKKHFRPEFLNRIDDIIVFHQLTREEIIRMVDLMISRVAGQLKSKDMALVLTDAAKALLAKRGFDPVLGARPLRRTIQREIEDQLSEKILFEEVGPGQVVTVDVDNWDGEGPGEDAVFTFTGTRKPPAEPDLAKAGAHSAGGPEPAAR
In series [4] the test system is M. tuberculosis. The experiment in a line: MIC against M. tuberculosis, microplate Alamar Blue assay. Type of series: cell-based. Conditions: Mycobacterium tuberculosis, read-out: MIC value (anti-Mtb).

Mycobacterial ClpC1-NTD (caseinolytic protein C1 N-terminal domain), sequence (P9WPC9 2-144): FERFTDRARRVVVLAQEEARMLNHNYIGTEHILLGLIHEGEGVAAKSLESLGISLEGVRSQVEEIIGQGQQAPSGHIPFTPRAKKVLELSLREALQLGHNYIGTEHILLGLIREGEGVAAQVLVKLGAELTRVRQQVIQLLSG

As for `C/C=C/C[C@@H]1NC(=O)[C@H](CC(C)C)N2C(=O)[C@H](C[C@H](C)[C@H]2O)N(C)C(=O)[C@H](C)NC(=O)[C@H](Cc2ccc(O)c([N+](=O)[O-])c2)NC(=O)[C@H](CC(C)C)N(C)C(=O)[C@H](Cc2cn(C(C)(C)[C@H]3CO3)c3ccccc23)NC1=O` [rufomycin 4], the “MIC value (anti-Mtb)” value in the series with M. tuberculosis [1] is ~ 0.020 μM.

Consider `C/C=C/C[C@@H]1NC(=O)[C@H](CC(C)C)N2C(=O)[C@H](C[C@@H](C)[C@H]2O)N(C)C(=O)[C@H](C)NC(=O)[C@H](Cc2ccc(O)c([N+](=O)[O-])c2)NC(=O)[C@H](CC(C)C)N(C)C(=O)[C@H](Cc2cn(C(C)(C)[C@H]3CO3)c3ccccc23)NC1=O` [rufomycin 6], for which, in “Interconversion”, the “Relative stability among diastereomers/epimers” value is listed as “more stable epimer”. In “Interconversion” (slow conversion under aqueous conditions), the “Conversion to rufomycin 7” value was ~ 5%.

On to `C/C=C/C[C@@H]1NC(=O)[C@H](CC(C)C)N2C(=O)[C@H](C[C@@H](C)[C@@H]2O)N(C)C(=O)[C@H](C)NC(=O)[C@H](Cc2ccc(O)c([N+](=O)[O-])c2)NC(=O)[C@H](CC(C)C)N(C)C(=O)[C@H](Cc2cn(C(C)(C)[C@H]3CO3)c3ccccc23)NC1=O` [rufomycin 7], for which, in “Interconversion”, the “Relative stability among diastereomers/epimers” value is recorded as “most unstable diastereomer”. Also, the “Epimerization to rufomycin 6” value in “Interconversion” (quickly, during concentration) is ~ 50%.

Take `CC=CCC1NC(=O)C(CC(C)C)N2C(=O)C(CC(C)C2OCCCC)N(C)C(=O)C(C)NC(=O)C(Cc2ccc(O)c([N+](=O)[O-])c2)NC(=O)C(CC(C)C)N(C)C(=O)C(Cc2cn(C(C)(C)C(O)CCl)c3ccccc23)NC1=O` (stereo not drawn) [rufomycinSS 1]: the figures for the pKd in series [2] and in series [3] were 6.22 and 6.14, respectively.

Regarding `CC=CCC1NC(=O)C(CC(C)C)N2C(=O)C(CC(C)C2OCCCC)N(C)C(=O)C(C)NC(=O)C(Cc2ccc(O)c([N+](=O)[O-])c2)NC(=O)C(CC(C)C)N(C)C(=O)C(Cc2cn(C(C)(C)C(O)CCl)c3ccccc23)NC1=O` (stereo not drawn) [rufomycinSS 2], the pKd (usually the negative decadic logarithm of the Kd, by convention in mol/L) in series [2] was 7.57; in series [3], 7.54.

For `C/C=C/C[C@@H]1NC(=O)[C@H](CC(C)C)N2C(=O)[C@H](C[C@@H](C)[C@H]2OCCCC)N(C)C(=O)[C@H](C)NC(=O)[C@H](Cc2ccc(O)c([N+](=O)[O-])c2)NC(=O)[C@H](CC(C)C)N(C)C(=O)[C@H](Cc2cn(C(C)(C)C(O)CCl)c3ccccc23)NC1=O` (stereo partly drawn) [rufomycinSS 3], the MIC (usually the smallest concentration in the dilution series that meets the test's criterion for growth inhibition) in the series on M. tuberculosis [4] is 4.3 µM (≈ 4.88 µg/mL). Also, the negative-log Kd (pKd) in series [2] was 6.68; in series [3], 6.77.
